Data on one compound can be found in ChEMBL document CHEMBL3407438, “Discovery of potent, orally bioavailable, small-molecule inhibitors of WNT signaling from a cell-based pathway screen” (J Med Chem, 2015).

Each structure is given as a SMILES string. The source made the active and inactive calls.

Broadly, the Tmax is the time from dosing to the highest level. Broadly, the half-life is the time needed for the level to fall by half in the phase considered. By AUC is commonly meant the area under the concentration-time curve, a measure of exposure. For orientation: IC50 means the concentration at which inhibition is half-maximal. One may read the clearance as the volume of plasma or blood freed of the substance per unit of time.

A short description of data set [1]: Tmax in NMRI mouse at 0.2 mg/kg, iv. Type of data set: ADME, organism-based. Also noted: dose 0.2 mg/kg, route intravenous. The conditions noted are these: in vivo. The method in brief:
(§1)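 Female NMRI mice (n = 5) given a single iv bolus (0.2 mg/kg per compound) or oral gavage (0.5 mg/kg per compound) as a cassette, in DMSO/PEG 200/water. Serial retro-orbital blood was drawn under isoflurane from 3 animals per route at 0.1 (iv), 0.25 (po), 0.5, 1, 2, 4 and 6 h. Plasma was quantified by LC–MS/MS.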

Data set [2] in a line: Antitumor activity against human COLO205-F1756 clone 4 cells harboring APC mutant xenografted in CrTac:NCr-Foxn1nu mouse assessed as reduction in tumor weight at 70 mg/kg, po bid for 9 days relative to control. Type of data set: functional, COLO 205. Also noted: scale not given: the % may be the effect or the level left. The procedure, abridged:
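Female athymic nude mice were implanted sc in the flank with 3 million COLO205-F1756 clone 4 cells. At about 100 mm3, groups of n = 8 were gavaged at 70 mg/kg bid or with vehicle (10% DMSO, 5% Tween 20 in saline). Luminescent flux was imaged after sc D-luciferin 2 and 6 h post final dose, then tumours were excised and weighed. Mann–Whitney U test.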

Data set [3] is described as follows: Half life in NMRI mouse at 0.2 mg/kg, iv. To be noted: in vivo. Type of data set: ADME, organism-based. Also noted: dose 0.2 mg/kg, route intravenous. The procedure, abridged: as §1
Data set [4] in a line: AUC in Wistar rat at 0.5 mg/kg, po. Type of data set: ADME, organism-based. Also noted: dose 0.5 mg/kg, route oral. The conditions noted are these: plasma. The method in brief:
(§2)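 Male Wistar rats (n = 6) received cassette dosing, either iv bolus at 0.2 mg/kg or oral gavage at 0.5 mg/kg per compound, in DMSO/PEG 200/water. Plasma levels were measured by UPLC–MS/MS.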

Data set [5] can be described thus: Volume of distribution at steady state in Wistar rat at 0.2 mg/kg, iv. Type of data set: ADME, organism-based. Also on record: dose 0.2 mg/kg, route intravenous. To be noted: in vivo, read-out: Vdss. The method in brief:
as §2

The nature of another data set: cells. The conditions noted are these: Homo sapiens, RKO-F1522, 24 h.
The test system of a further data set is COLO 205. Briefly: Effect on TCF4 level in human COLO205-F1756 clone 4 cells harboring APC mutant and TCF/LEF responsive element at 350 nM by immunoblotting. Type of data set: functional, cell-based. (Immunoblotting shows a protein as a band on a membrane.)
A short description of data set [6]: Tmax in NMRI mouse at 0.5 mg/kg, po. Type of data set: ADME, organism-based. Also noted: dose 0.5 mg/kg, route oral. To be noted: in vivo. The method in brief:
as §1

The target in the next data set is T1, Cytochrome P450 2C8 (Homo sapiens, UniProt P10632).
T1 sequence (P10632 whole entry): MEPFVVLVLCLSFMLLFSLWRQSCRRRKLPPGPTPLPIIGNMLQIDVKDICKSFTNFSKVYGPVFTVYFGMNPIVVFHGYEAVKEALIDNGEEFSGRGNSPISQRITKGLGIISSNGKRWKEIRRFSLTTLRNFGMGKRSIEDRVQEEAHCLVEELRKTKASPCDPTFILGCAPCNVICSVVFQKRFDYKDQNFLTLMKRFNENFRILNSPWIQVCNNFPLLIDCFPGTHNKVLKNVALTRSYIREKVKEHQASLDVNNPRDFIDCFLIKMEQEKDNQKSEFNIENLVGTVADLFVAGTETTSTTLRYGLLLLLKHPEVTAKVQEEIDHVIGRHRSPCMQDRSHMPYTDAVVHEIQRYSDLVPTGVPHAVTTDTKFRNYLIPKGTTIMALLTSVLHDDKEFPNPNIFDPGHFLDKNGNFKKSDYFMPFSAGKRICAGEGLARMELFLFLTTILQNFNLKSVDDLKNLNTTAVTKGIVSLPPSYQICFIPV
Briefly: Inhibition of CYP2C8 (unknown origin). The format is ADME.

Data set [7] in a line: Volume of distribution at steady state in NMRI mouse at 0.2 mg/kg, iv. Type of data set: ADME, organism-based. Also noted: dose 0.2 mg/kg, route intravenous. To be noted: in vivo, read-out: Vdss. The method in brief: as §1
Data set [8] deals with T2, Poly [ADP-ribose] polymerase tankyrase-1 (Homo sapiens, UniProt O95271).
T2 sequence (O95271 whole entry): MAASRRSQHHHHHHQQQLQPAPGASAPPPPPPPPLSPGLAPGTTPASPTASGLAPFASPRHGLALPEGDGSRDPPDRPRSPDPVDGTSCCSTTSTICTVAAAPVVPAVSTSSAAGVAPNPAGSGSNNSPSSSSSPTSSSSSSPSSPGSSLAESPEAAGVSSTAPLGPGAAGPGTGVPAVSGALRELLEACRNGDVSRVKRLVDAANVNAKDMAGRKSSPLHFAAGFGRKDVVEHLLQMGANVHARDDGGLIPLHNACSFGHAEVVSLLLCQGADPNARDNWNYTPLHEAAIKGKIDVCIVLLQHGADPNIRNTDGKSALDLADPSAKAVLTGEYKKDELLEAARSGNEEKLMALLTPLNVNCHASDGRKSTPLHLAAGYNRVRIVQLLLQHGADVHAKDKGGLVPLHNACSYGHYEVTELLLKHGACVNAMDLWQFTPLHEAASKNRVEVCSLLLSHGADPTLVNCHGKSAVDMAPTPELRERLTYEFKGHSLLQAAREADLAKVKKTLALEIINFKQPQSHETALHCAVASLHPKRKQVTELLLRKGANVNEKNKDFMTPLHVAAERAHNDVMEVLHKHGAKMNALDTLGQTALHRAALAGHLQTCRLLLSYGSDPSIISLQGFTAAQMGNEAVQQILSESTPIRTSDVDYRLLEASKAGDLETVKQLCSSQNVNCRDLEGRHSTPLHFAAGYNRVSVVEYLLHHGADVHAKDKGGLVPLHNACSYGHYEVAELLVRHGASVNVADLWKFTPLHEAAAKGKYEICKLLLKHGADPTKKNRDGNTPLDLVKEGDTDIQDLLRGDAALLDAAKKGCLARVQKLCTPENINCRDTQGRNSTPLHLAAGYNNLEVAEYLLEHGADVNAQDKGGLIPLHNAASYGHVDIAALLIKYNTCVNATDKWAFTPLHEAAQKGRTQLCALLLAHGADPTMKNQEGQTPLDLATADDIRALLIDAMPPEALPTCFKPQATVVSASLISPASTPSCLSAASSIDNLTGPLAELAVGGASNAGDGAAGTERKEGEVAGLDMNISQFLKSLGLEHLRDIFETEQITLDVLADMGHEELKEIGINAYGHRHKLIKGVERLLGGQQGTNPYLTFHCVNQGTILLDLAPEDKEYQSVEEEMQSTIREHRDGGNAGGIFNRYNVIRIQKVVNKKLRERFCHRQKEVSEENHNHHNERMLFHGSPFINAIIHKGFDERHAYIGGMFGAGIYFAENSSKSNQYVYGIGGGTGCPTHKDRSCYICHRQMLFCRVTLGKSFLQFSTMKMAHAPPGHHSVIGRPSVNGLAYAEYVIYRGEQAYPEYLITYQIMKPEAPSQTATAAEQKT
Briefly: Inhibition of GST-tagged TNKS1 (1023 to 1327 aa) (unknown origin) after 90 mins by HTRF assay. (In general: TR-FRET usually uses a lanthanide donor and a delayed reading to cut background.)

The nature of data set [9]: Clearance in NMRI mouse at 0.2 mg/kg, iv. The format is ADME, organism-based. Also noted: dose 0.2 mg/kg, route intravenous. To be noted: in vivo. The method in brief:
as §1

A short description of data set [10]: AUC in NMRI mouse at 0.2 mg/kg, iv. Type of data set: ADME, organism-based. Also noted: dose 0.2 mg/kg, route intravenous. To be noted: plasma. The procedure, abridged: as §1
The nature of data set [11]: AUC in Wistar rat at 0.2 mg/kg, iv. Type of data set: ADME, organism-based. Also on record: dose 0.2 mg/kg, route intravenous. To be noted: plasma. The procedure, abridged:
as §2

Another data set concerns the target Cytochrome P450 3A4 (Homo sapiens, UniProt P08684). Briefly: Inhibition of CYP3A4 (unknown origin). Type of data set: ADME. To be noted: human.

Chain of Cytochrome P450 3A4 (P08684 whole entry): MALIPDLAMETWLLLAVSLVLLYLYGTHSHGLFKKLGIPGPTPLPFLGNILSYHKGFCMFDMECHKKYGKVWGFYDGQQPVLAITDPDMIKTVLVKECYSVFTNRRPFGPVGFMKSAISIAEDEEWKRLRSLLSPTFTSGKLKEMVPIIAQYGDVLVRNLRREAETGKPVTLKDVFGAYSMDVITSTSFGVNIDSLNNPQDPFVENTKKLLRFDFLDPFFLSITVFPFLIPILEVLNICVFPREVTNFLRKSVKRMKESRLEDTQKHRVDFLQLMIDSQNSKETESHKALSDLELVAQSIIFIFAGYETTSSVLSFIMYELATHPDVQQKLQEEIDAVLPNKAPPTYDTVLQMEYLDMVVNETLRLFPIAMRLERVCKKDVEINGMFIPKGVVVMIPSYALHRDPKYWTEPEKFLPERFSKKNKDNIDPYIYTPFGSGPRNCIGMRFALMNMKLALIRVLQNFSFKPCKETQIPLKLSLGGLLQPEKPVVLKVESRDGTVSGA

As for `Cn1cc(-c2ccc(-c3cncc(Cl)c3N3CCC4(CCNC4=O)CC3)cc2)cn1`, the Tmax in data set [1] worked out at 6 min; in data set [6], 15 min. The Activity in data set [2] amounted to 37.5%. Further, the half-life in data set [3] is 33 min. Further, the AUC came out at 288 ng·h/mL in [4], 107 ng·h/mL in data set [10] and 130 ng·h/mL in data set [11]. Moreover, the Vd in data set [5] came to 1.8 L/kg; in [7], 1.1 L/kg. Also, the IC50 (in the data set “cells”; in data set [8]) was above 10 µM throughout. For the same compound, in the data set with COLO 205, the result was inactive. In addition, the “inhibition (INH)” value on Cytochrome P450 2C8 and against Cytochrome P450 3A4 was “Not Active” throughout. Further, the clearance in data set [9] was 31 mL/min/kg.
